These results are taken from ChEMBL document CHEMBL3779813, “Design, synthesis, topoisomerase I & II inhibitory activity, antiproliferative activity, and structure-activity relationship study of pyrazoline derivatives: An ATP-competitive human topoisomerase IIα catalytic inhibitor” (Bioorg Med Chem, 2016).

In one experiment the test system is T47D. Nature of the experiment: Antiproliferative activity against human T47D cells after 72 hrs by CCK8 assay. The format is functional, cell-based. In short, it runs like this:
(§1)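 Cells grown in RPMI 1640 with 10% FBS and 1% penicillin, 37 °C, 5% CO2. Seeded at 10^4 cells/well, 24 h at 37 °C, then compound for 72 h. CCK-8 (mitochondrial dehydrogenase) added, 4 h at 37 °C, absorbance read at 450 nm; IC50 derived. Compound stocks 20 mM in DMSO.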
In general terms: Tetrazolium dyes change colour on reduction, which living cells bring about.

A short description of experiment [1]: Antiproliferative activity against human BT474 cells after 72 hrs by CCK8 assay. Type of experiment: functional, cell-based. Conditions: BT-474, 72 h. Summed up: as §1
Experiment [2] in a line: Antiproliferative activity against human HCT15 cells after 72 hrs by CCK8 assay. Type of experiment: functional, cell-based. Conditions: HCT-15, 72 h. Summed up:
as §1

Experiment [3] concerns the target DNA topoisomerase 2-alpha (Homo sapiens) (UniProt P11388). Nature of the experiment: Inhibition of human recombinant topoisomerase 2alpha assessed as relaxation of supercoiled plasmid DNA pBR322 at 20 uM after 30 mins by ethidium bromide staining based agarose gel electrophoresis. In short, it runs like this:
(§2)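 Human topo IIα (1 unit) and 100 ng supercoiled pBR322 incubated 30 min at 37 °C in 10 mM Tris-HCl pH 7.9, 50 mM NaCl, 5 mM MgCl2, 1 mM EDTA, 1 mM ATP, 15 µg/mL BSA. Stopped with 7 mM EDTA; 0.8% agarose in TAE, ethidium bromide stain, UV quantitation as % relaxation inhibition.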

The target is the same in experiment [4]. Nature of the experiment: Inhibition of human recombinant topoisomerase 2alpha assessed as relaxation of supercoiled plasmid DNA pBR322 at 100 uM after 30 mins by ethidium bromide staining based agarose gel electrophoresis. Summed up: as §2
In experiment [5] the target is T1, DNA topoisomerase 1 (Homo sapiens) (UniProt P11387).
T1 sequence (whole entry): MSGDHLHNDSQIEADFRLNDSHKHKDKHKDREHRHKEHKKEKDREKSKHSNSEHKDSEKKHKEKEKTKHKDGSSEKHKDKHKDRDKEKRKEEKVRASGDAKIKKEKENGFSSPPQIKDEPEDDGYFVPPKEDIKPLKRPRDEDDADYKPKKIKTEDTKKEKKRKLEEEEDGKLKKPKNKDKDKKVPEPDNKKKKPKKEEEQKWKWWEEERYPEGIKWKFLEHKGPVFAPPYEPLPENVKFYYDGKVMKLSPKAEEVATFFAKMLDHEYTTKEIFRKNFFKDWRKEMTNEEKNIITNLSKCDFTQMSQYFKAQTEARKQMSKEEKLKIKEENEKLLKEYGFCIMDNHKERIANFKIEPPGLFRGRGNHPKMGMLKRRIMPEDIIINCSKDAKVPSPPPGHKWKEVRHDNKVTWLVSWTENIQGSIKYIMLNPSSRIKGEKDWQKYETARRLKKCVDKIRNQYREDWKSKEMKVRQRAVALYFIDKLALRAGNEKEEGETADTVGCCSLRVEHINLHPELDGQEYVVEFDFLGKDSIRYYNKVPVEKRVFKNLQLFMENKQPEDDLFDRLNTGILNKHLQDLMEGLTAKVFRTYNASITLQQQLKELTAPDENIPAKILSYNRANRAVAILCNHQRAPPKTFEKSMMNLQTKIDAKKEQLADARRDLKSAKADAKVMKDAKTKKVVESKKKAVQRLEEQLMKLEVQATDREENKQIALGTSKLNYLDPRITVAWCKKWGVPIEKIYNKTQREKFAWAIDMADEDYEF
Nature of the experiment: Inhibition of human recombinant topoisomerase 1 assessed as relaxation of supercoiled plasmid DNA pBR322 at 100 uM after 30 mins by ethidium bromide staining based agarose gel electrophoresis. In short, it runs like this:
(§3)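 Recombinant human topo I (1 unit) with 100 ng supercoiled pBR322, 30 min at 37 °C in 10 mM Tris-HCl pH 7.9, 150 mM NaCl, 0.1% BSA, 1 mM spermidine, 5% glycerol. Stopped with sarcosyl buffer; 0.8% agarose, 60 V 1 h in TAE, ethidium bromide stain 30 min, UV densitometry of relaxation as % inhibition.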

The test system of experiment [6] is HCT-15. Nature of the experiment: Inhibition of human recombinant topoisomerase mediated DNA relaxation in human HCT15 nuclear lysate at 50 uM preincubated for 24 hrs followed by addition of pBR322 plasmid measured after 30 mins by ethidium bromide staining based agarose gel electrophoresis. Summed up: (§4)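 HCT15 cells treated 24 h with compound, harvested, nuclear lysates prepared and protein measured by Bradford. 100 µg nuclear protein plus 100 ng pBR322 in buffer with Tris-Cl pH 7.5, MgCl2, ATP, EDTA, DTT, KCl, BSA, 30 min at 37 °C. Analyzed on 0.9% agarose with ethidium bromide; lysate-free plasmid control.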

The target of experiment [7] is DNA topoisomerase 2-alpha (Homo sapiens) (UniProt P11388). Nature of the experiment: Inhibition of human recombinant topoisomerase 2alpha using supercoiled pUC18 as substrate assessed as hydrolysis of ATP preincubated for 30 mins followed by ATP addition measured after 30 mins by malachite green phosphate based ELISA microplate reader analysis.
Sequence of DNA topoisomerase 2-alpha (Homo sapiens) (P11388 whole entry): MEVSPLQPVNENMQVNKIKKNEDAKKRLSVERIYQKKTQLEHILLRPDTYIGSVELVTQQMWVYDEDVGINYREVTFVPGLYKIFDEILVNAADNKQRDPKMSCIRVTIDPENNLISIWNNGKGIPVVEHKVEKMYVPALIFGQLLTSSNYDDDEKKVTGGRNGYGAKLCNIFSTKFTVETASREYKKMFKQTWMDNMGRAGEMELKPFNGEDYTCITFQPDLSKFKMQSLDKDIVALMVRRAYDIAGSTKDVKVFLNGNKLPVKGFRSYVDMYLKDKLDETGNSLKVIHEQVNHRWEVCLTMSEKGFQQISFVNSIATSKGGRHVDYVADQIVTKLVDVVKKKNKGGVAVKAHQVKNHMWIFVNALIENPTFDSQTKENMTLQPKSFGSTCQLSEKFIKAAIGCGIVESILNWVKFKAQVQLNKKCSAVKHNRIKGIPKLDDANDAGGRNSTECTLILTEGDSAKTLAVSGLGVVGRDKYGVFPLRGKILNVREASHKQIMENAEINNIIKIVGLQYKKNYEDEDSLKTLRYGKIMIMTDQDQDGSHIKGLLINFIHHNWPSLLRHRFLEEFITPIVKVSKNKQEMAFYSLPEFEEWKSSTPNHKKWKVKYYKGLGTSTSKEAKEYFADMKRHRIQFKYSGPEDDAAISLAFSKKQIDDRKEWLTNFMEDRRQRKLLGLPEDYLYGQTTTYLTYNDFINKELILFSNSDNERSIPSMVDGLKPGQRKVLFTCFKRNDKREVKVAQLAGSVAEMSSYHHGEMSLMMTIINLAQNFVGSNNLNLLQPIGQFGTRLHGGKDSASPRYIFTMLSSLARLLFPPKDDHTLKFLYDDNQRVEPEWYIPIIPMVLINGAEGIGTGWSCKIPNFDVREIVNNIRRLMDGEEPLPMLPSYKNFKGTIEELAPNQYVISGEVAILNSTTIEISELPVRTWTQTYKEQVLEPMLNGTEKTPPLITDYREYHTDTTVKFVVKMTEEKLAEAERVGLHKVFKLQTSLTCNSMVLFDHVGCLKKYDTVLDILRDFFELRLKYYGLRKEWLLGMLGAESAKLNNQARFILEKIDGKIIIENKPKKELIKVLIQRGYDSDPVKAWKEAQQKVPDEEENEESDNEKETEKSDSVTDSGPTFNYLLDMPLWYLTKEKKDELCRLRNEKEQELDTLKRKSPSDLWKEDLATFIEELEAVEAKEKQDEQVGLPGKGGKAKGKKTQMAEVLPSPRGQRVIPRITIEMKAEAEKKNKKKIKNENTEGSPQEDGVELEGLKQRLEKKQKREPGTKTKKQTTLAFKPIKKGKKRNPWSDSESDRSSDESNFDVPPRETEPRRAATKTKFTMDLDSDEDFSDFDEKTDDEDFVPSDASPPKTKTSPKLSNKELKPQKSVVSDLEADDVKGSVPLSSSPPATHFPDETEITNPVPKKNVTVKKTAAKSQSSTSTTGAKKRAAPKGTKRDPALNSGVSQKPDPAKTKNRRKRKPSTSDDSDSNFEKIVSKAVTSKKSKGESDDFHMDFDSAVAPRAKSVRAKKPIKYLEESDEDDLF
Experiment [8] has the same target. Conditions: 100 uM.
Experiment [9] concerns the target T1, DNA topoisomerase 1 (Homo sapiens). Nature of the experiment: Inhibition of human recombinant topoisomerase 1 assessed as relaxation of supercoiled plasmid DNA pBR322 at 20 uM after 30 mins by ethidium bromide staining based agarose gel electrophoresis. In short, it runs like this: as §3
For experiment [10], the target named is DNA topoisomerase 2-alpha (Homo sapiens) (UniProt P11388). Nature of the experiment: Activity at human recombinant topoisomerase 2alpha using supercoiled plasmid pBR322 as substrate assessed as stabilization of enzyme-DNA cleavage upto 300 uM after 20 mins by ethidium bromide staining based agarose gel electrophoresis. In short, it runs like this:
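Cleavage complex: 125 ng supercoiled pBR322 preincubated 10 min with 3 units human topo IIα, then compound added, 20 min at 37 °C in 10 µL. Stopped with SDS, proteinase K digestion 30 min at 45 °C, heated 2 min at 70 °C. Run on 0.8% agarose with 0.5 µg/mL ethidium bromide in TAE; linear DNA band quantified by UV imaging.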

For experiment [11] the target is unchanged. Nature of the experiment: Competitive inhibition of human recombinant topoisomerase 2alpha at 5 to 250 uM using supercoiled plasmid pBR322 as substrate after 30 mins by ethidium bromide staining based agarose gel electrophoresis in presence of ATP.
The subject of experiment [12] is HCT-15. Nature of the experiment: Inhibition of human recombinant topoisomerase mediated DNA relaxation in human HCT15 nuclear lysate at 100 uM preincubated for 24 hrs followed by addition of pBR322 plasmid measured after 30 mins by ethidium bromide staining based agarose gel electrophoresis. Summed up:
as §4

Counter-ions that a name gives are not always drawn. Active and inactive are the calls of the source. The calls are words filed in the database; no cut-off is given here.

Consider `CC[C@@]1(O)C(=O)OCc2c1cc1n(c2=O)Cc2cc3ccccc3nc2-1` [CAMPTOTHECIN], for which the IC50 (commonly the midpoint of a concentration-inhibition curve) worked out at 4.1 µM in the experiment with T47D, 7 µM in experiment [1] and 7.1 µM in [2].

Consider `COc1ccc(C2CC(c3ccccc3)=NN2C(=O)c2ccncc2)cc1` (configuration not stated), for which the inhibition (commonly the share of the control response that was lost under treatment) in experiment [3] is 0%; in [4] it was 92.5%; in [5], 0%. Further, the IC50 is over 50 µM with T47D, over 50 µM in [1] and 10.4 µM in [2].

On to `COc1cc([C@@H]2c3cc4c(cc3[C@@H](O[C@@H]3O[C@@H]5CO[C@@H](C)O[C@H]5[C@H](O)[C@H]3O)[C@H]3COC(=O)[C@H]23)OCO4)cc(OC)c1O` [ETOPOSIDE], for which the inhibition in the experiment on HCT-15 [6] is 36%; in experiment [4], 95.9%; in [7], “Dose-dependent effect”. The results for the IC50 (in the experiment on T47D; in [1]; in experiment [2]) were 6.4 µM, 6.6 µM and 6.9 µM, respectively. The inhibition entry in experiment [8] is “inactive”.

`COc1ccc(C2=NN(C(=O)c3ccco3)C(c3ccco3)C2)cc1` (configuration not stated): the values for the inhibition in experiment [3], in experiment [4] and in experiment [5] were 0%, 94.1% and 0%, respectively. In addition, the 50% inhibitory concentration (IC50) in the experiment with T47D was 7.5 µM; in [1] it was over 50 µM; in experiment [2], 4.3 µM.

As to `COc1ccccc1C1=NN(C(=O)c2ccc([N+](=O)[O-])o2)C(c2ccc([N+](=O)[O-])cc2)C1` (configuration not stated), the inhibition was 2.9% in experiment [3], 92.6% in experiment [4] and 0% in [5]. Besides, the concentration for half-maximal inhibition (IC50) (in the experiment on T47D; in experiment [1]; in [2]) was over 50 µM in each case.

Regarding `COc1ccccc1C1=NN(C(=O)c2ccncc2)C(c2ccc([N+](=O)[O-])cc2)C1` (configuration not stated), the inhibition was determined as 0% in experiment [3], 92.8% in [4] and 0% in [5]. Moreover, the figures for the IC50 (in the experiment with T47D; in [1]; in [2]) were over 50 µM, 7.2 µM and 2.6 µM, respectively.

As for `O=C(c1ccco1)N1N=C(c2ccc(Cl)cc2)CC1c1ccco1` (configuration not stated), the inhibition in [3] is 1.3%; in [4], 93.1%; in [9] it was 4%; in experiment [5] it was 96.8%. The half-inhibitory concentration (IC50) (with T47D; in experiment [1]; in experiment [2]) was over 50 µM in each case.

On to `COc1ccc(C2CC(c3ccccc3)=NN2C(=O)c2nc3ccccc3s2)cc1` (configuration not stated), for which the inhibition in experiment [3] turned out to be 0%; in experiment [4] it was 91.2%; in [5], 0%. The IC50 in the experiment with T47D is over 50 µM; in experiment [1] it was 6.3 µM; in experiment [2] it was 1.9 µM.

Consider `COc1ccc(C2CC(c3ccc(Cl)cc3)=NN2C(=O)c2nc3ccccc3s2)cc1` (configuration not stated), for which the inhibition was 0% in experiment [3]; 78% in the experiment with HCT-15 [6]; 85.4% in the experiment with HCT-15 [12]; 89.7% in [4]; “Dose-dependent effect” in experiment [7]; 0% in [5]. Moreover, in experiment [10], the outcome was inactive. The IC50 with T47D was 6.6 µM; in experiment [1] it was 7.2 µM; in [2] it was 4.1 µM. Further, the inhibition result in experiment [11] was “Active”.

As to `COc1cccc2c1C(=O)c1c(O)c3c(c(O)c1C2=O)C[C@@](O)(C(=O)CO)C[C@@H]3O[C@H]1C[C@H](N)[C@H](O)[C@H](C)O1` [DOXORUBICIN HYDROCHLORIDE], the half-maximal inhibitory concentration (IC50) in experiment [1] is 3.2 µM; in experiment [2] it was 23 µM.

Consider `COc1ccc(C2CC(c3ccccc3)=NN2C(=O)c2ccco2)cc1` (configuration not stated), for which the inhibition in [3] is 0%; in experiment [4], 91.6%; in experiment [5], 0%. The results for the half-inhibitory concentration (IC50) (in the experiment with T47D; in experiment [1]; in [2]) were 27.3 µM, over 50 µM and 3.9 µM, respectively.

As for `O=C(c1ccncc1)N1N=C(c2ccc(Cl)cc2)CC1c1ccco1` (configuration not stated), the inhibition in experiment [3] was 0%; in [4], 76%; in experiment [5], 0%. In addition, the values for the IC50 (in the experiment with T47D; in [1]; in [2]) were 7.9 µM, 6.5 µM and 3.1 µM, respectively.
